HTR1E agonist: activates the human 5-HT1E serotonin receptor. P28566. CHO 5-HT1E Ga15 NFAT-bla reporter, FRET; 0% DMSO wells, 100% control agonist wells. activation, % at 6 µM. 65,000 compounds, 0.69% hits. AID 574;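 active = activation above a set limit, the screen-wide mean activation plus 3 SD, cut at about 8.5% in these data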;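 note: 100% = positive control agonist at 1 µM giving full maximal response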
5HT1a antag: blocks the human serotonin 5-HT1a receptor | P08908 | CHO 5-HT1a Ga15 NFAT-bla reporter, antagonist mode | inhibition, % at 10 µM | 62,000 compounds, 0.68% hits | AID 612;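 active = inhibition above the mean of all tested compounds plus 3 SD, cut at about 43% in these data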;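 note: receptor stimulated by 5-CT agonist at 100 nM near EC80; beta-lactamase reporter measured by ratiometric fluorescence of a cleavable substrate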
Target sequence (P08908 whole entry, looked up): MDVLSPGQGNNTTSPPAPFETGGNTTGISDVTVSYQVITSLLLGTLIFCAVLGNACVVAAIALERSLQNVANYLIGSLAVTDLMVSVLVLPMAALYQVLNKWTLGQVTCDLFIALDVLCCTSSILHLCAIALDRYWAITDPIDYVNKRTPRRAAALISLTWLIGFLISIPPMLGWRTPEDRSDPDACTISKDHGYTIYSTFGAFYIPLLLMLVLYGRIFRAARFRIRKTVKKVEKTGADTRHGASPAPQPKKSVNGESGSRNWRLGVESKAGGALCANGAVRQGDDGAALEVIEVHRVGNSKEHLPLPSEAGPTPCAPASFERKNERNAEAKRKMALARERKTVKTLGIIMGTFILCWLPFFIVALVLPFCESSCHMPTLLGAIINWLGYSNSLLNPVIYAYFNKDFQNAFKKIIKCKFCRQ
HTR1E antagonist: 5-HT1E (human) receptor antagonism. P28566. inhibition, % at 6 µM. 65,000 compounds, 0.99% hits. CHO 5-HT1E Ga15 NFAT-bla reporter, FRET, antagonist;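 active = inhibition above a set limit, the mean inhibition across every tested compound plus 3 SD, cut at about 29% in these data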;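 note: signal is the 460 over 535 nm emission ratio of beta-lactamase substrate; 0% = agonist plus DMSO wells and 100% = wells without agonist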
HTR1A agonist: agonists of human 5-HT1a serotonin receptor. P08908. CHO 5-HT1a Ga15 NFAT-bla reporter, FRET ratio; 0% basal, 100% maximal reference agonist. activation, % at 10 µM. 65,000 compounds, 0.56% hits. AID 567;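 active = activation above the screen-wide mean activation plus 3 SD, cut at about 19% in these data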;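 note: 0% = DMSO wells and 100% = 5-CT at EC100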
HEK293 NFkB inh: inhibitors of the PMA/ionomycin-induced NF-kB reporter in HEK293 cells. HEK-293 NF-kB luciferase reporter, luminescence. inhibition, % at 3 µM. 62,000 compounds, 0.21% hits;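 active = inhibition above the mean of all tested compounds plus 3 SD, cut at about 40% in these data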;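 note: 0% = stimulated DMSO wells and 100% = 10 µM reference inhibitor 5653914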
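System – HEK-293 cells with stable firefly luciferase reporter driven by four HIV NF-kB elements · Doses – one dose, 3 µM · Schedule – 1 h compound pre-incubation, 16 h PMA/ionomycin at 37 °C · Technique – luminescence from luciferase substrate reagent · Measure – percent inhibition normalized per plate to DMSO and reference-inhibitor controls · Replicates – tested once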
SK-BR-3 tox 24h: SK-BR-3 proliferation inhibitors; SK-BR-3 viability, CellTiter-Glo ATP luminescence, 24 h; stronger effect = lower value; 41,000 compounds, 0.47% hits; viability, % at 10 µM;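 active = viability at or below the median of all test compounds minus 3 SD, in both replicates if run twice, cut at about 45% in these data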;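 note: 100% = median untreated cell wells and 0% = median positive control drug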
* hit, by the source's call; · = not tested or not shown. A selection: hits, their analogues and other compounds. The true share with any hit is near 2.9%.

SMILES	HTR1E agonist	5HT1a antag	HTR1E antagonist	HTR1A agonist	HEK293 NFkB inh	SK-BR-3 tox 24h
Cc1cc(NC(=O)COC(=O)c2cccc(S(=O)(=O)N3CCOCC3)c2)no1	1	-4	-1	-4	6	·
O=S(=O)(c1ccccc1)N1CCN(C2CCCCCCC2)CC1	33*	7	-1	1	16	75
COc1ccccc1C1CC(c2ccc(Cl)cc2)Nc2ncnn21 (stereo not drawn)	0	31	-13	-1	6	80
CC(=O)Nc1ccc(S(=O)(=O)N(C)c2ccc(O)cc2)cc1	52*	1	4	-2	18	90
Clc1ccc(-n2nnnc2-c2ccccc2)cc1Cl	0	-16	15	-3	7	·
O=S(=O)(c1ccc2c(c1)C(=NO)c1cc(S(=O)(=O)N3CCCCC3)ccc1-2)N1CCCCC1	0	-1	3	2	0	3.5*
CCCCN(C)S(=O)(=O)c1ccc(C(=O)Nc2nnc(CSC)o2)cc1	0	-1	-7	-1	10	43*
O=C(CN1C(=O)c2cccc3cccc1c23)Nc1cccnc1	0	4	-2	0	10	82
COc1ccc(-n2ncc3c(N(C)C4CCCCC4)ncnc32)cc1	2	-4	-11	31*	46*	·
O=C(CS(=O)(=O)c1ccccc1)N1CCCCCC1	0	4	14	-1	-13	105
Nc1nc2ccccc2nc1N	0	3	-6	-2	5	·
CC1(C)CC(=O)C2=C(C1)Nc1ccccc1NC2c1ccccn1 (stereo not drawn)	-1	2	14	-1	7	85
COC(=O)c1ccc(CC(=O)c2ccc(O)cc2O)o1	0	-18	11	0	3	·
CCOC(=O)c1cnc(SCC(=O)Nc2ccc(NC(=O)CC)c(OC)c2)nc1N	2	5	1	3	9	103
CCn1c(SCC(=O)c2cc(C)n(CC3CCCO3)c2C)nc2ccccc21 (stereo not drawn)	0	-7	12	-1	9	·
CCOC(=O)Nc1ccc2c(c1)ncn2C1CCCCC1	39*	17	19	1	0	98
N#CC1=C(N)N(c2ccc(Oc3ccccc3)cc2)C(=O)C1	0	-20	-6	-1	9	·
O=C(COc1ccc(Cl)cc1Cl)NC(=O)N1CCOCC1	0	2	2	-5	15	103
O=C(CCN1CCN(c2ccccc2)CC1)Nc1ccc2c(c1)OCO2	-1	83*	-3	9	17	90
COC(=O)c1nc2n(n1)C(c1cc(OC)ccc1OC)C(C(=O)OC1CCCCC1)=C(C)N2 (stereo not drawn)	-2	15	13	2	10	81
CSc1ncccc1C(=O)OCc1ccccc1F	2	-8	-3	73*	-5	·
CCOc1ccc(NC(=O)CN2C(=O)C3CCCN3C2=O)cc1 (stereo not drawn)	-2	-4	14	-1	12	·
CCOC(=O)c1c(C)oc2c1c(C=NCC1CCCO1)c(O)c1ccccc12 (stereo not drawn)	0	64*	31*	-3	32	·
Cc1cc2c(cc(C(=O)OCC(=O)NCc3cccs3)n2C(C)C)o1	0	36	38*	-3	33	99
O=C(O)C1CCCCC1C(=O)NCCc1cccc(Cl)c1 (stereo not drawn)	4	2	-8	1	3	102
SMILES	HTR1E agonist	5HT1a antag	HTR1E antagonist	HTR1A agonist	HEK293 NFkB inh	SK-BR-3 tox 24h
O=c1c2ccccc2nc(SCc2cn3ccsc3n2)n1-c1ccc(F)cc1	0	19	37*	6	16	73
COc1cc(C2C(C#N)=C(N)Oc3cc(N)ccc32)cc(OC)c1OC (stereo not drawn)	0	·	57*	1	·	83
Cc1cc(/C=N/n2cnnc2)c(C)n1-c1ccc(Cl)cc1Cl	0	32	40*	-2	21	·
CCOC(=O)C1CCN(C(=O)c2cc(S(=O)(=O)N3CCOCC3)c(Cl)cc2Cl)CC1	0	8	-4	2	24	·
Nc1nonc1-c1nc2ccccc2n1Cc1ccc(F)cc1Cl	0	63*	18	-3	-1	75
COc1ccccc1CNC(=O)CN(C)CC(=O)Nc1cccc(F)c1	-1	-3	0	-2	7	·
COCCCNC(=O)c1c(N)n(/N=C/c2cccs2)c2nc3ccccc3nc12	26*	·	-31	86*	·	75
Cc1sc2nc(C3CC3)nc(N3CCN(S(=O)(=O)c4ccc(F)cc4)CC3)c2c1C	5	-44	-19	3	12	94
COc1ccc(N2CCN(Cc3cc(=O)oc4cc(C)c(Cl)c(C)c34)CC2)cc1	0	-1	6	1	12	42*
COC(=O)CS(=O)(=O)c1nnc([C@H](Cc2ccccc2)NC(=O)OC(C)(C)C)o1	0	33	29*	-7	12	131
COc1cccc(OCCN2CCN(c3ncnc4c3cnn4-c3ccccc3)CC2)c1	0	·	-10	6	·	66
COc1ccc(-c2nn(C)c(=O)c3ccccc23)cc1NC(=O)Cn1nc(C)c2ccccc2c1=O	1	16	38*	0	33	87
Cc1nc2ccccn2c1C(=O)NC1CCCCC1	0	-10	-5	-1	9	107
O=C(COc1cc(Cl)ccc1Cl)Nc1nnc(CC(=O)N2CCOCC2)s1	-1	-7	2	2	8	91
COc1cccc(CNC(=O)C2CCCN(S(C)(=O)=O)C2)c1 (stereo not drawn)	0	-3	-15	-3	16	·
C(=C\c1ccccc1)/CSc1nnc(-c2ccccn2)n1Cc1ccco1	-1	52*	20	1	25	·
CCOC(=O)c1c(NC(=O)c2nn(CC)cc2Br)c(C#N)nn1-c1ccccc1	0	4	18	2	14	88
NC(=O)C1(N2CCCCC2)CCN(C(=O)c2ccc(-n3cnnn3)cc2)CC1	-1	-1	-1	0	-2	42*
C=C(C)Cn1c(SCC(=O)O)nc2c1c(=O)[nH]c(=O)n2C	1	-6	-15	-1	2	·
N#Cc1nc(-c2cccs2)oc1NCCc1ccccc1	-1	·	36*	4	·	97
Cc1cccc(NC(=O)Nc2ccc(C#N)cc2)n1	0	83*	32*	-1	33	·
O=C(OC1CCOC1=O)c1cncc(Br)c1 (stereo not drawn)	43*	-15	1	-3	17	85
COc1ccc(NC(=O)CCN2C(=O)C3CC=C(Cl)CC3C2=O)cc1 (stereo not drawn)	·	·	·	·	·	76

Bioassay records deposited in PubChem BioAssay by several laboratories.
